Results: ChEMBL document CHEMBL4251685, “Microthecaline A, a Quinoline Serrulatane Alkaloid from the Roots of the Australian Desert Plant Eremophila microtheca” (J Nat Prod, 2018)
The source made the active and inactive calls. The rule behind the calls is not given here.

What was measured:
HEK293 = assay: Cytotoxicity against HEK293 cells assessed as inhibition of cell growth at 10 uM after 72 hrs by alamar blue assay; assay type: cell-based; conditions: human, hek293, 72 h
[1] = Selectivity index, ratio of IC50 for HEK293 cells to IC50 for chloroquine-sensitive Plasmodium falciparum 3D7; assay type: toxicity; conditions: human; read-out: Ratio IC50
[2] = Selectivity index, ratio of IC50 for HEK293 cells to IC50 for chloroquine-resistant Plasmodium falciparum Dd2; assay type: toxicity; conditions: human; read-out: Ratio IC50
Plasmodium falciparum [3] = assay: Antimalarial activity against chloroquine-resistant Plasmodium falciparum Dd2 after 72 hrs by DAPI staining based fluorescence assay; assay type: functional, organism-based; conditions: Dd2, 72 h
Plasmodium falciparum [4] = assay: Antimalarial activity against chloroquine-sensitive Plasmodium falciparum 3D7 at 10 uM after 72 hrs by DAPI staining based fluorescence assay; assay type: functional, organism-based
Plasmodium falciparum [5] = assay: Antimalarial activity against chloroquine-resistant Plasmodium falciparum Dd2 at 10 uM after 72 hrs by DAPI staining based fluorescence assay; assay type: functional, organism-based
Plasmodium falciparum [6] = assay: Antimalarial activity against chloroquine-sensitive Plasmodium falciparum 3D7 after 72 hrs by DAPI staining based fluorescence assay; assay type: functional, organism-based; conditions: 3D7, 72 h
[7] = Cytotoxicity against HEK293 cells assessed as inhibition of cell growth at 80 uM after 72 hrs by alamar blue assay relative to control; assay type: cell-based; conditions: human, read-out: GI
Procedure, shortened: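 HEK293 human embryonic kidney cells; the reported value is the average percent inhibition measured at 80 μM.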

In the case of `CCN(CC)CCCC(C)Nc1ccnc2cc(Cl)ccc12` (stereo not drawn) [CHLOROQUINE], the “growth inhibition (GI)” value (HEK293) is reported as “Not Active”.

With `COc1ccc(C[C@H](N)C(=O)N[C@H]2[C@@H](O)[C@H](n3cnc4c(N(C)C)ncnc43)O[C@@H]2CO)cc1` [PUROMYCIN] the selectivity ratio [1] was 9 and the selectivity ratio [2] was 10.5.

`C[C@H]1[C@H](OC(=O)CCC(=O)O)O[C@@H]2O[C@@]3(C)CC[C@H]4[C@H](C)CC[C@@H]1[C@@]24OO3` [ARTESUNATE] gave an IC50 (Plasmodium falciparum [3]) of 0.001 µM, a selectivity ratio [1] of 11600 and a selectivity ratio [2] of 10000.

In the case of `COc1cc(C)c2ncc(CCC=C(C)C)c3c2c1[C@H](C)CC3`, the Activity (Plasmodium falciparum [4]) is reported as “inactive” and the Activity (Plasmodium falciparum [5]) is reported as “inactive”.

`CC(C)=CCCc1cnc2c(C)cc(O)c3c2c1CC[C@H]3C` gave an IC50 (Plasmodium falciparum [6]) of 7.7 µM, an IC50 (Plasmodium falciparum [3]) of 17.2 µM and an inhibition at 72 h, 80 µM [7] of 62%. For the same compound, the selectivity ratio [1] was 5.2 and the selectivity ratio [2] was 2.3.
